# Only some compounds are listed: those with a hit (about 1.9% of all), similar ones and a draw of the others.
# M4 PAM: CHRM4 positive allosteric modulation | CHO-K1 hM4/Gqi5, Fluo-8 calcium fluorescence, ACh EC20; 0% = ACh EC20, 100% = maximal ACh | activation, % at 3 µM | hit rate 0.4% among 360,000;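 active = activation above its plate's cutoff, the mean activation of sample wells plus 3 SD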
# Target sequence (P08173 whole entry, looked up): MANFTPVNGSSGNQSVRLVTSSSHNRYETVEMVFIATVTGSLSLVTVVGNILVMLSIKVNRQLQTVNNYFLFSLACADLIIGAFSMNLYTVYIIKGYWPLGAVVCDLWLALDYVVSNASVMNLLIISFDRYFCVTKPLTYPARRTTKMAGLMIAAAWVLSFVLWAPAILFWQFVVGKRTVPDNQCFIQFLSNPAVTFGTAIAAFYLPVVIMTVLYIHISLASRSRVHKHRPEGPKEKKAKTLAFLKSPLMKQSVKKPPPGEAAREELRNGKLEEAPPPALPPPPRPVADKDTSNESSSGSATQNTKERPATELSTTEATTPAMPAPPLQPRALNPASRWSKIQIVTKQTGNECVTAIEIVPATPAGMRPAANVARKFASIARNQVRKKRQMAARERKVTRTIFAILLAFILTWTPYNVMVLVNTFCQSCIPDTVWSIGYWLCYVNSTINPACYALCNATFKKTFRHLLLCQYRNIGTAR
# M5 PAM: positive allosteric modulators of human muscarinic M5 receptor; CHO-K1 hM5, Fluo-8 calcium, ACh EC20 PAM; 0% = ACh EC20, 100% = ACh EC100; activation, % at 3 µM; hit rate 0.3% among 360,000;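 active = activation above the run cutoff, the mean activation of all test compounds plus 3 SD, cut at about 18% in these data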
#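 System: CHO-K1 hM5 cells. Reagent: acetylcholine, EC20 level. Compound dosing: single dose, 3 µM nominal final test concentration. Timing: Post-acetylcholine fluorescence recording 140 s. Detection: Fluo-8 calcium fluorescence. Read-out: % activation, ACh-normalized. Benchmarks: ACh EC20 and EC100 wells. Repeats: singlicate, one well per test compound.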
# M5 antag: CHRM5 antagonism in calcium assay; P08912; CHO-hM5 cells, Fluo-8 calcium fluorescence, ACh EC80; inhibition, % at 3 µM; hit rate 0.59% among 360,000;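 active = inhibition above a per-plate cutoff, the mean of that plate's test compounds plus 3 SD, cut at about 27% in these data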;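 also: 0% = acetylcholine EC80 with DMSO and 100% = DMSO without agonist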
# CHRM4 agonist: CHRM4 agonism in calcium assay. CHO-K1 hM4/Gqi5, Fluo-8 calcium fluorescence; vehicle 0%, full acetylcholine response 100%. activation, % at 3 µM. hit rate 0.14% among 360,000. AID 624127;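 active = activation above the run mean over all test wells plus 3 SD, cut at about 32% in these data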;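 also: peak over basal fluorescence ratio per well then scaled between controls; 0% = DMSO wells and 100% = acetylcholine at EC100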
# M4 antag: antagonists of human muscarinic M4 receptor (CHRM4). P08173. CHO-hM4 cells, ACh EC80, Fluo-8 calcium fluorescence. inhibition, % at 3 µM. hit rate 0.73% among 360,000. AID 624125;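 active = inhibition above its plate's cutoff, the mean inhibition of sample wells plus 3 SD, cut at about 27% in these data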;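 also: 0% = acetylcholine EC80 with DMSO and 100% = DMSO without agonist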
# CHRM5 agonist: agonists of human muscarinic M5 receptor (CHRM5). CHO-K1 hM5 cells, Fluo-8 calcium fluorescence; 0% DMSO wells, 100% maximal acetylcholine response. hit rate 0.19% among 360,000. activation, % at 3 µM. P08912;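 active = activation above the run's mean over test compounds plus 3 SD, cut at about 23% in these data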;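 also: signal is peak over basal fluorescence ratio across the kinetic read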
# * hit, by the source's call.
SMILES,M4 PAM,M5 PAM,M5 antag,CHRM4 agonist,M4 antag,CHRM5 agonist
CC1(C(=O)Nc2nccs2)CCN1C(=O)CC(c1ccccc1)c1ccccc1 (stereo not given),6,2,0,-1,-13,-2
O=C(CSc1nc(C(F)(F)F)cc(=O)[nH]1)Nc1cccc2ccccc12,22*,17,-18,0,-8,-2
COc1ccc(C(=O)Nc2cc(Cl)ccc2C(=O)O)cc1,9,20*,2,0,-1,4
CCCCc1cc(O)c(CCCC)c(O)c1,-18,-16,33*,106*,52*,64*
Cc1nn(C)cc1C(C(=O)NC1CCCCC1)N(C(=O)c1cnccn1)c1ccc(Oc2ccccc2)cc1 (stereo not given),24*,1,-9,2,-11,-2
CN(c1ccccc1)S(=O)(=O)c1ccc(NC(=O)c2ccccc2)cc1,-8,-10,9,4,5,-2
COc1ccc(Oc2cn[nH]c2-c2ccc(O)cc2O)cc1,13,2,0,6,11,6
CCCN1C(=O)S/C(=C/c2ccc(N3CCOCC3)o2)C1=O,-1,2,9,3,31*,4
Cc1cccc(CN2[C@H](CO)C=CS2(=O)=O)c1,0,5,-10,0,1,4
Cn1c(=O)c(NCCc2ccccc2)c2c3c(cccc31)C(=O)c1ccccc1-2,-23,-26,74*,151*,76*,93*
Cc1ccc(CN2C3CCCC2CC(NC(=O)c2ccc(F)cc2)C3)cc1 (stereo not given),-10,-2,-11,1,13,-20
COc1ccc(NC(=O)C(C2CC2)n2c(=O)c(-c3ccccc3)nc3ccccc32)cc1 (stereo not given),9,7,-4,1,-6,1
CCc1nc2ccc(C(=O)N3CCN(S(=O)(=O)CC)CC3)cn2c1N(CC)C(=O)NCCc1ccccc1,0,0,-4,1,4,0
CCc1c(C)sc(NC(=O)C2CC2c2ccccc2)c1C(N)=O (stereo not given),5,-1,3,1,27*,-3
Nc1ncnc2c1ncn2[C@@H]1O[C@H](COP(=O)(O)OP(=O)(O)OP(=O)(O)O)[C@@H](O)[C@H]1O,10,-6,-1,96*,-12,46*
Cn1c(COc2ccccc2O)[n+](C)c2ccccc21,-1,-2,8,2,-14,-5
Cn1c(=O)n(-c2cccc(Cl)c2)c(=O)n1C,21,0,3,1,40*,1
Cc1noc(C)c1-c1ccc(C(=O)NC2CCCCC2)c2occc12,3,-3,-1,1,-3,-2
COc1ccc(CCC(C)NC2C3CC4CC(C3)CC2C4)cc1 (stereo not given),-34,-16,21,7,66*,-8
O=C(NCC(c1ccco1)N1CCCCC1)c1ccc(S(=O)(=O)Nc2ccccc2)cc1 (stereo not given),-4,2,-2,3,2,-4
Cc1cc(C)c(C#N)c(SCC(=O)c2cccs2)n1,75*,-7,7,5,37*,-6
COc1ccc(NC(=S)N2CCN(c3ccc4c(c3)C3CCN(C(=O)OCc5ccccc5)C4C3)CC2)c(OC)c1 (stereo not given),-6,-9,9,7,-4,2
COc1ccc(CCN2C(=O)COc3ccccc3C2C(=O)Nc2ccc3c(c2)OCCO3)cc1OC (stereo not given),6,4,-2,1,-4,0
Fc1cccc(Cc2c(-c3ccco3)nc3ccc(Br)cn23)c1,-1,8,3,1,1,1
CCOC(=O)c1ccc(S(=O)(=O)Nc2cc(S(=O)(=O)Nc3ccc(OC)cc3)ccc2O)cc1,6,18*,-5,0,-6,-3
CCN(CC)CCOC(=O)C(c1ccccc1)c1ccccc1,-17,-18,98*,2,54*,-1
